Compounds with a hit are over-represented: about 3.5% of the library has one in this group of screens.
esBAF inh: SWI/SNF esBAF complex inhibition. mouse ES cells, Bmi1-luciferase knock-in reporter, 24 h; 100% = twice the neutral-well signal. actives 2% (n = 350,000). AID 602393. reporter increase, % at 12.5 µM; in the data active means activation above about 40%;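 further: 0% = median of the plate's neutral control wells and 100% = double that signal; a rise in the Bmi1 reporter signal indicates esBAF inhibition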
HIV Env fusion: inhibitors of HIV Env-mediated cell fusion; HeLa-JRFL Env/CEM21 cell fusion, luciferase; inhibition, % at 12.3 µM; actives 1.1% (n = 360,000);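 active means mean replicate inhibition score of at least 50 and every replicate individually at or above 50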;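 further: 0% = plate neutral controls and 100% = maraviroc near 300 nM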
Wnt act: activates Wnt/beta-catenin signaling in a reporter cell assay | activator, plate reader | activation, % at 9.35 µM | actives 1.2% (n = 300,000); in the data active means activation above about 30%, passing the limit was not always enough;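 further: 0% = neutral control wells and 100% = positive control wells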
MITF TRPM1 HTS: MITF TRPM1 promoter activation in melanoma cells. activation, % at 12.5 µM. SK-MEL-5 TRPM1-promoter luciferase, 24 h; % of positive control, neutral wells = 0. actives 0.75% (n = 300,000). AID 588334;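 active means mean activation of at least 80% with every replicate also reaching 80%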;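 further: 0% = neutral control wells and 100% = parthenolide positive control wells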
ERAP1 inh: blocks human ERAP1 aminopeptidase activity | Q9NZ08 | recombinant ERAP1, Leu-AMC fluorescence, 60 min | inhibition, % at 10.7 µM | actives 0.15% (n = 340,000) | AID 652197;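 active means mean replicate inhibition of at least 30%, or all replicates individually reaching that 30% level; inactive means mean below 30% and not every replicate reaching it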;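 further: 0% = neutral control wells and 100% = L-leucinethiol positive control wells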
Target sequence (Q9NZ08 whole entry, looked up): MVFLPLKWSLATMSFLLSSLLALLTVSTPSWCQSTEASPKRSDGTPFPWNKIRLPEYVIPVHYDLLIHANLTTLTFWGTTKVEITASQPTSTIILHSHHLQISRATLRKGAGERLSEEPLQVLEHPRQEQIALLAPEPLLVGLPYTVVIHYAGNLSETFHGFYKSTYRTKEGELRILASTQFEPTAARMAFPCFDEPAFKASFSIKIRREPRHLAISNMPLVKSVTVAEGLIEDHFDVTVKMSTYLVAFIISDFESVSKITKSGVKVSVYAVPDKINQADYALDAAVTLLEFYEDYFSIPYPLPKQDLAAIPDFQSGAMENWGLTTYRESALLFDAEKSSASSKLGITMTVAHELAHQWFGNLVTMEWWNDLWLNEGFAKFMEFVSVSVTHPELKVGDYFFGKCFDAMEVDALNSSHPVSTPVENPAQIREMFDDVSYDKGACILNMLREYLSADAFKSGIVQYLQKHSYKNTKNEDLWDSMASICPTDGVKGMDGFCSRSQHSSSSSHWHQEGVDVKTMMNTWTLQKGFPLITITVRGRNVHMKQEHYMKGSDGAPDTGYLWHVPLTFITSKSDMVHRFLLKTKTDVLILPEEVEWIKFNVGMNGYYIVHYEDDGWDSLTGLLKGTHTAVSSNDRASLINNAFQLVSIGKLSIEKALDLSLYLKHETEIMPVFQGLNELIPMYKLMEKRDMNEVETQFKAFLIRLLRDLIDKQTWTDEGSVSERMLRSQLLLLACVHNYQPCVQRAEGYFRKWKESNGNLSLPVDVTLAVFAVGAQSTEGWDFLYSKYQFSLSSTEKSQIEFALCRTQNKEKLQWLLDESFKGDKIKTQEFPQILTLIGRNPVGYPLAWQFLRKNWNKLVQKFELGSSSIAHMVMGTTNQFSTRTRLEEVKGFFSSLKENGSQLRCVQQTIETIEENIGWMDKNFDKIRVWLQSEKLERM
Cneo AK release: causes C. neoformans cell lysis. adenylate kinase release luminescence, 4 h; normalised: neutral wells 0, clomiphene wells 100. lysis activity, % at 15 µM. actives 0.2% (n = 360,000);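 active means mean lysis activity across replicates of at least 80%, whatever share of replicates individually reach that level; inactive means mean lysis activity below 80%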
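Test system: log-phase Cryptococcus neoformans yeast cells; Quantity: yeast cell density of 5 × 10^6 cells/mL; Buffer or medium: YPD; Doses: single compound concentration per well; Timing: 4 h at 37 °C static, read 1 h later; Measured by: AK luminescence; Read-out basis: lysis from increased AK signal; Control set: Clomiphene as positive control.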
An asterisk follows results filed as active; ? = inconclusive; · = no result given; ! = a repeat was not active; [ ] = another dose, or the depositor's remark.

SMILES	esBAF inh	HIV Env fusion	Wnt act	MITF TRPM1 HTS	ERAP1 inh	Cneo AK release
C(#CC1CCCC1)c1ccc2c(c1)COc1c3ccccc3nn1-2	60*	-227	42*	119*	1	5
Cc1ccc(CNC(=O)C2CC(c3cc(C(F)(F)F)cc(C(F)(F)F)c3)=NO2)o1 (stereo unspecified)	-15	-33	-13	-15	-3	0
C/C(=N/NS(=O)(=O)c1ccc(Br)cc1)c1c[nH]c2ccccc12	·	66*	-2	-1	3	4
Cc1[nH]n(C(N)=S)c(=O)c1N=Nc1ccc(S(=O)(=O)N2CCCC2)cc1	53*	-18	0	·	·	1
Cc1cc(C)nc(NC(=O)/C=C/c2cccs2)c1	81*	·	16	75	4	-2
O=C(/C=C/c1c(F)cccc1Cl)Nc1ccncc1	62*	-5	·	36	·	-4
CCCc1cc(C(=O)Nc2ccc(CC)cc2)no1	77*	-10	39*	159*	-1	-8
CC1CCCN(c2sc(S(C)(=O)=O)nc2S(=O)(=O)c2ccc(Cl)cc2)C1 (stereo unspecified)	5	-5	-2	-13	1	3
O=C(NCC[C@@H]1CC[C@@H](NC(=O)C2CC2)[C@@H](CO)O1)Nc1ccc(C(F)(F)F)cc1	3	2[16.7 µM]	·	·	-3	1
COc1ccc(/C=C2\N=C(c3ccc(C)cc3)OC2=O)cc1	5	12	0	-11	-1	-2
COc1ccc(C2=NOC(Cn3nc(-c4ccccc4)cc3C(=O)NCc3cccc(Br)c3)C2)cc1 (stereo unspecified)	0	-1	-2	2	·	-1
CCCC(=O)Nc1cc(-c2nn(C)c(=O)c3ccccc23)ccc1OC	-6	-14	·	·	2	·
C[C@H](CO)N1C[C@H](C)[C@@H](CN(C)S(=O)(=O)c2cn(C)cn2)Oc2c(NC(=O)Nc3ccc4c(c3)OCO4)cccc2C1=O	50*!	5	2	6	-1	4
COc1ccccc1C1=NC(c2ccc(C)cc2)N=C1C (stereo unspecified)	·	-252	52*	46	-2	·
O=C(C[n+]1ccc(C(=O)N/N=C/c2ccc(OCc3ccccc3)cc2)cc1)c1ccccc1	13	·	15	134*	-2	1
Cc1ccc(S(=O)(=O)N(C)C[C@@H]2Oc3ccc(NC(=O)Cc4ccccc4)cc3CC(=O)N([C@H](C)CO)C[C@@H]2C)cc1	4	77*[16.7 µM]	·	·	-1	-2
O=C(Nc1ccc(NC(=S)NC(=O)c2cccs2)cc1)c1ccccc1	·	·	·	9	·	4
Cc1cc(CNC(=O)c2ccc3nc(Cc4ccccc4F)oc3c2)nn1C	69*	-69	27	94*	-1	-7
O=C(Nc1ccccn1)c1ccc(COc2ccccc2Cl)o1	64*	-457	5	·	·	-2
CCOC(=O)c1sc(=NC(=O)CCS(=O)(=O)c2ccccc2)n(C)c1C	·	6	-2	-1	7	·
COc1ccccc1-c1ccc([C@@H]2[C@@H](CO)N(C(=O)CN(C)C)[C@H]2C#N)cc1	1	·	·	·	0	-3
CO[C@H](CN(C)S(=O)(=O)c1ccc(Cl)cc1)[C@H](C)CN([C@@H](C)CO)S(=O)(=O)c1cccc(Cl)c1	4	61*[16.7 µM]	·	·	-2	-6
O=C(O)c1ccccc1-c1cc2ccccc2[nH]1	·	15	5	·	-1	·
CCN(CC)C(=O)C1CCN(Cc2cn(C)nc2-c2ccc(Oc3ccccc3)cc2)CC1	·	4	54*	-11	-2	·
O=C1c2ccccc2NC(c2ccc(-c3ccc(F)cc3)o2)N1O (stereo unspecified)	41*	-63	?	71	0	1
SMILES	esBAF inh	HIV Env fusion	Wnt act	MITF TRPM1 HTS	ERAP1 inh	Cneo AK release
O=C(C1CCOCC1)N1CC(=O)N2[C@H](CO)[C@H](c3ccc(C#CC4CC4)cc3)[C@H]2C1	·	·	·	·	0	·
COCCNC(=O)C[C@@H]1C[C@@H]2c3cc(NC(=O)COC)ccc3O[C@@H]2[C@H](CO)O1	0	3[16.7 µM]	·	·	1	0
O=S(=O)(c1cccc2ccccc12)N1CCC2CC1c1cc(-c3ccc(F)cc3)ccc12 (stereo unspecified)	0	10	-2	-5	-2	2
COC(=O)c1sc(-c2ccc(C(C)(C)C)cc2)cc1NC(=O)c1ccccc1C(=O)O	·	-22	46*	·	-2	·
CC(C)NC(=O)N[C@H]1C=C[C@@H](CC(=O)NCCCN(C)C)O[C@@H]1CO	6	-11[16.7 µM]	·	·	0	-1
C[C@H]1CN([C@@H](C)CO)S(=O)(=O)c2ccc(C#CC3CC3)cc2O[C@@H]1CN(C)C(=O)c1cnccn1	10	-8[16.7 µM]	·	·	3	4
Cn1ncc(Cl)c1C(=O)Nc1ccc2c(c1)CCC2	52*	-74	24	29	-1	-2
Cc1ccc(S(=O)(=O)N(C)C[C@@H]2Oc3ccc(NC(=O)Nc4cccc5ccccc45)cc3CC(=O)N([C@@H](C)CO)C[C@@H]2C)cc1	4	56*[16.7 µM]	·	·	-1	1
C[C@@H]1CN([C@@H](C)CO)C(=O)c2cccc(NC(=O)Nc3ccc4c(c3)OCO4)c2O[C@@H]1CN(C)C(=O)NC1CCCCC1	6	·	·	·	-1	-1
COc1ccc(C(=O)N/N=C\c2ccoc2)cc1	·	-6	5	-2	0	-3
Clc1ccccc1Nc1nc2ccccc2o1	29	-66	60*	77	1	0
COc1cccc(NC(=S)NC(=O)Cc2ccc(Cl)cc2)c1	4	7	0	15	4	83*
N#Cc1ccc(NC(=O)Cn2c3[n+](c4ccc(C(F)(F)F)cc42)CCCCC3)cc1	·	0	5	-5	64*	·
C=CCn1c(C)nnc1SCC(=O)NC1CC1	-4	62*	8	0	0	0
CCOC(=O)c1c(C)oc2c1c1c(c3ccccc32)OCN(Cc2cccnc2)C1	74*	·	·	27	·	0
CC(C)CNS(=O)(=O)c1cc(C(=O)OCC(=O)N(C)C2CCS(=O)(=O)C2)c(Cl)cc1Cl (stereo unspecified)	-9	17	53*	-1	·	2
ON=C1c2ccccc2-c2ccccc21	6	-2	1	3	0	-1
Cc1noc(C)c1NC(=O)N[C@H]1CC[C@H](CC(=O)Nc2ccc(-c3ccccc3)cc2)O[C@H]1CO	5	9[16.7 µM]	·	·	4	-3
COc1ccccc1CNC(=O)c1cc(-c2ccccc2C)n(CC2CC(c3cccc([N+](=O)[O-])c3)=NO2)n1 (stereo unspecified)	2	60*	-2	-7	-2	2
C[C@H](CO)N1C[C@H](C)[C@H](CN(C)Cc2ccc(Cl)c(Cl)c2)OCCCC[C@H](C)Oc2ccc(NC(=O)Nc3ccccc3)cc2C1=O	-2	71*[16.7 µM]	·	·	-2	11
CO[C@@H](CN(C)C(=O)c1ccccc1F)[C@@H](C)CN([C@H](C)CO)S(=O)(=O)c1ccccc1	-1	·	·	·	2	-7
CCOc1ccc(N(C(=O)/C=C/C(=O)Nc2cc(C)on2)C(C(=O)NC2CCCC2)c2ccccc2C)cc1 (stereo unspecified)	2	·	-8	-23	7	3
O=C(NCc1ccc2c(c1)OCO2)c1cc(-c2ccccc2Cl)on1	5	-43	-4	-1	·	0

Assay outcomes deposited in PubChem BioAssay by Broad Institute.
